# Screens from PubChem BioAssay.
# NS3 helicase inh: HCV NS3 helicase inhibition | NS3 helicase DNA unwinding, Cy5 molecular beacon fluorescence | inhibition, % at 10.9 µM | 290,000 tested, 0.56% active;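 active = inhibition above the mean of all tested compounds plus 3 SD, set per campaign, cut at about 35% in these data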;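 also: 0% = DMSO wells and 100% = thioflavine S control wells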
#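 Measured by: Cy5 fluorescence, 0 and 60 min reads / Assay system: NS3 helicase fragment of HCV / Control set: low DMSO, high thioflavine S at 110 µM / Times: 1 h reaction at 25 °C, ATP-initiated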
# rCAG binder: binds r(CAG) RNA repeats; r(CAG) RNA repeat, TO-PRO-1 dye displacement fluorescence; inhibition, % at 3 µM; 370,000 tested, 1.3% active; AID 651821;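 active = inhibition above the plate cutoff, the mean of all test compounds on that plate plus 3 SD, cut at about 35% in these data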;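 also: 0% = DMSO alone and 100% = 100 µM mitoxantrone as full dye displacement; higher means more dye released from RNA so lower well fluorescence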
# TAAR1 antag: human TAAR1 antagonism. Q96RJ0. CHO RD-HGA16 TAAR1, Fluo-8 calcium fluorescence, antagonist. inhibition, % at 3 µM. 360,000 tested, 1.5% active. AID 624466;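 active = inhibition above a per-plate cutoff, the mean inhibition of test compounds on that plate plus 3 SD, cut at about 49% in these data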;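 also: 0% = DMSO plus EC80 beta-PEA response and 100% = DMSO alone without agonist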
# Target sequence (Q96RJ0 whole entry, looked up): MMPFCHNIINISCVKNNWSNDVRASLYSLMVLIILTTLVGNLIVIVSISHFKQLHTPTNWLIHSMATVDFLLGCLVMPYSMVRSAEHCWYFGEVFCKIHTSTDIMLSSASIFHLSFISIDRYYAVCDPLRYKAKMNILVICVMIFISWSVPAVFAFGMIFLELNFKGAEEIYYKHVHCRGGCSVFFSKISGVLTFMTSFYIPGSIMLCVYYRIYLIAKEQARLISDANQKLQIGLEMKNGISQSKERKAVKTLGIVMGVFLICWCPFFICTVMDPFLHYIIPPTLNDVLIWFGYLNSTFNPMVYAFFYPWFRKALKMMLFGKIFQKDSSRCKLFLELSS
#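 Test system: CHO RD-HGA16 cells bearing hTAAR1 | Reagent: β-PEA, EC80 | Compound dosing: 3 µM, single point | Schedule: Dye loading 75 min at 37 °C, then 30 min room temperature | Signal: Calcium fluorescence with Fluo-8 | Evaluation: Percent inhibition of PEA-evoked calcium signal, max/basal emission ratio | Control set: DMSO-only wells and EC80 β-PEA-stimulated wells | Repeats: Singlicate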
# HCV core dimer: blocks dimerization of HCV core protein; 300,000 tested, 0.33% active; TR-FRET GST/Flag-core106 dimerization, 1536-well; AID 1899; inhibition, % at 5 µM;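 active = inhibition above the mean of all tested compounds plus 3 SD, set per screening campaign, cut at about 45% in these data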
#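 Test system: GST/Flag-tagged HCV core106 proteins; Medium: KF-containing HEPES buffer, pH 7.45, DTT, CHAPS, BSA; Times: compound-protein-antibody incubation 4 h at 22.5 °C; Detection: TR-FRET 671 and 617 nm emission; Benchmarks: wells lacking GST-core106 and wells with excess unlabelled core106.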
# TAAR1 agonist: agonists of human TAAR1. activation, % at 3 µM. 360,000 tested, 0.99% active. CHO RD-HGA16 TAAR1, Fluo-8 calcium fluorescence; vehicle wells 0%, saturating PEA agonist 100%. Q96RJ0;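 active = activation above the mean activation of all test compounds in the run plus 3 SD, cut at about 38% in these data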
#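 System: CHO-derived RD-HGA16 cells with stable Gα16 and human TAAR1. Times: 17-24 h plating, Fluo-8 75 min 37 °C, 30 min RT. Measured by: calcium-sensitive Fluo-8 signal, excitation 470-495, emission 515-575 nm. Read-out basis: % activation relative to PEA EC100 response. Control set: DMSO and PEA EC100. Repeats: no replicates (n 1).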
# TAAR1 ag confirm: confirmation of human TAAR1 agonists; shares compounds with TAAR1 agonist; CHO RD-HGA16 TAAR1, Fluo-8 calcium fluorescence; scaled: DMSO 0%, maximal phenethylamine 100%; activation, % at 3 µM; 2,400 tested, 82% active; AID 651783;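 active = activation above a cutoff set at the run's mean compound activation plus 3 SD, cut at about 39% in these data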
# Ga16 nonsel ag: nonselective agonist in parental cells, TAAR1 agonist counter-screen. shares compounds with TAAR1 agonist. CHO-Ga16 parental, Fluo-8 calcium fluorescence; normalized to maximal ATP response, DMSO zero. activation, % at 3 µM. 2,400 tested, 50% active;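 active = activation above the run cutoff, the mean activation over all tested wells plus 3 SD, cut at about 12% in these data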;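 also: 0% = DMSO wells and 100% = maximal ATP response on the peak over basal ratio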
# TAAR1 desens: human TAAR1 agonist that also desensitizes the receptor; shares compounds with TAAR1 agonist; CHO RD-HGA16 hTAAR1, Fluo-8 calcium, beta-PEA response inhibition; inhibition, % at 3 µM; 2,400 tested, 46% active; AID 651951;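 active = inhibition above the run cutoff, the mean inhibition of all test compounds plus 3 SD, cut at about 49% in these data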;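 also: beta-PEA stimulus applied at its EC80; loss of beta-PEA calcium signal after compound pretreatment read as receptor desensitization; 0% = DMSO with beta-PEA at EC80 and 100% = DMSO alone without agonist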
# Ga16 antag count: nonselective Ga16 antagonist in TAAR1 agonist counter-screen; shares compounds with TAAR1 agonist; CHO-Ga16 ATP-induced calcium, Fluo-8 fluorescence; inhibition, % at 3 µM; 2,400 tested, 39% active; AID 651952;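 active = inhibition above the plate's mean compound inhibition plus 3 SD, computed per plate, cut at about 22% in these data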;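 also: 0% = EC80 ATP with DMSO and 100% = DMSO wells without ATP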
# Starred values were filed as active, the others as inactive; . = not tested or not shown. Compounds with a hit are over-represented: about 3.7% of the library has one in this group of screens.
SMILES,NS3 helicase inh,rCAG binder,TAAR1 antag,HCV core dimer,TAAR1 agonist,TAAR1 ag confirm,Ga16 nonsel ag,TAAR1 desens,Ga16 antag count
COc1ccc(-n2ncc3c(N4CCN(c5cccc(C)c5C)CC4)ncnc32)cc1,7.1,3.1,3.9,-3.2,-0.6,.,.,.,.
Cc1cc(N(CCO)CCO)nc(-n2nc(C)cc2C)n1,-2.0,3.5,-2.6,-4.2,4.6,.,.,.,.
COC(=O)[C@]1(CNS(=O)(=O)c2ccc(F)cc2)CC(=O)N(C)[C@@H]1c1ccccc1,.,0.3,.,.,.,.,.,.,.
CCc1ccc(NC(=O)NCC2CCN(Cc3cccc(Cl)c3)CC2)cc1,-83.0,-5.4,0.1,-5.0,17.1,.,.,.,.
O=C(NCCc1cccs1)C1CC(c2ccccc2[N+](=O)[O-])=NO1 (stereo not drawn),-2.4,-2.7,11.6,2.0,46.5*,56.9*,3.4,32.4,15.1
CCC(=O)N(CC)c1nc(-c2ccc(OC)cc2)cs1,10.9,1.0,70.3*,-8.1,69.8*,43.5*,44.1*,58.1*,46.5*
C/C(=N\NC(=O)c1nnn(-c2nonc2N)c1-c1ccc2c(c1)OCO2)c1ccc(C)cc1,-3.4,0.4,79.9*,12.4,124.9*,126.6*,94.0*,83.3*,63.7*
COc1cc(NC(=S)N2CCc3ccccc3C2)cc(OC)c1,-6.5,1.6,7.0,1.5,49.4*,61.9*,0.6,21.7,8.8
COc1ccc(-c2ccc3c(c2)S(=O)(=O)c2cccc(C(=O)N4CCN(c5ccccn5)CC4)c2C3=O)cc1OC,.,14.4,36.5,.,7.3,.,.,.,.
CN1Cc2cccc3c2C(Cc2ccccc2S3)C1 (stereo not drawn),-37.2,-4.3,-21.7,-4.4,59.0*,61.1*,4.6,19.3,5.6
CC(=O)N1CCN(c2ccc(N3CCN(C(C)=O)[C@H](C)C3)c(C)c2)[C@@H](C)C1,.,1.3,-15.2,.,0.1,.,.,.,.
COc1cccc(C(=O)N[C@@H](Cc2cccnc2)C(=O)N2CCC[C@H]2C(=O)NCCc2ccccc2Cl)c1,.,-0.2,70.8*,.,67.2*,82.8*,8.5,93.1*,10.5
C=CCNC(=O)NCC1CCN(Cc2ccc(OC)cc2)CC1,.,1.2,.,.,.,.,.,.,.
CCCOc1ccc(OCCOCCN2CCc3ccccc3C2)cc1,-6.5,-10.7,42.5,1.9,101.6*,76.9*,1.2,64.2*,1.6
O=C(CC1CCCC1)N1CC[C@H]2[C@H](CCCN2Cc2cc(F)cc(F)c2)C1,.,-2.2,.,.,.,.,.,.,.
COc1ccc(CCNC(C)=O)cc1,1.2,6.4,6.9,-1.4,7.8,.,.,.,.
C[C@@H]1COc2cccc(F)c2S(=O)(=O)N1C,.,0.8,.,.,.,.,.,.,.
Cc1ccc(NC(=O)N2CCc3ccccc3C2)c(C)c1,3.0,-7.5,42.9,2.6,92.3*,66.2*,3.0,20.0,11.7
COc1ccccc1Cn1c(C)c(C(=O)NCc2ccc(C#N)cc2)sc1=O,.,0.8,94.3*,.,133.6*,106.0*,69.1*,78.3*,44.9*
CCCCCCCCN1C(=O)[C@H](CC(=O)NCCc2ccccc2OC)C[C@@]2(C(=O)OCC)CCCC=C12,.,5.6,-1.8,.,56.2*,56.5*,2.0,24.7,10.2
O=C(CCc1nc(-c2ccccc2Cl)no1)NCCc1ccccc1,2.6,-8.1,-8.7,8.3,58.1*,67.8*,2.5,43.2,10.7
CCN(CC)c1ccc(S(=O)(=O)N2CCOCC2)cc1NC(=O)COC(=O)/C=C/c1ccc(O)c(OC)c1,.,14.0,44.6,.,8.8,.,.,.,.
COc1ccc(Cn2ccc3ccc(-c4ccc5ccn(C(=O)c6ccccc6C)c5c4)cc32)cc1,.,8.0,.,.,.,.,.,.,.
COC(=O)[C@]12C[C@H](CC(=O)NCCC(C)C)C(=O)N(Cc3cccc4ccccc34)C1=C[C@H](C(C)(C)C)O[C@@H]2C,.,7.7,.,.,.,.,.,.,.
O=c1[nH]c2ccc(NC(=S)Nc3ccc(Cl)cc3)cc2[nH]1,-8.1,4.9,8.2,5.1,53.2*,57.7*,10.9,34.4,29.2*
SMILES,NS3 helicase inh,rCAG binder,TAAR1 antag,HCV core dimer,TAAR1 agonist,TAAR1 ag confirm,Ga16 nonsel ag,TAAR1 desens,Ga16 antag count
Nc1nc(N)c2cc(Sc3ccc(Cl)cc3)ccc2n1,.,8.3,27.6,.,60.3*,65.4*,39.6*,56.5*,39.6*
COC(=O)[C@]12C[C@H](CC(=O)NCCc3ccccc3OC)C(=O)N(Cc3cccc4ccccc34)C1=C[C@H](C(C)C)O[C@@H]2C1CC1,.,5.3,.,.,.,.,.,.,.
CCN(CC)C(=O)CC[C@@H]1CC[C@]2(CCCN(Cc3ccc(Br)cc3)C2)O1,.,-3.0,.,.,.,.,.,.,.
COc1ccc(CN2CCNC(=O)C2CC(=O)NC2Cc3ccccc3C2)c(OC)c1 (stereo not drawn),-3.2,0.0,-26.1,-2.8,46.1*,54.1*,6.8,-4.8,1.3
COc1ccc(C(=O)NNC(=S)NC(=O)c2ccco2)cc1,2.3,5.0,12.8,-6.5,58.8*,66.0*,38.6*,15.8,13.1
COCCNc1nc(NCc2ccccc2)nc2ccsc12,.,-0.6,104.2*,.,152.6*,122.9*,103.0*,106.5*,102.4*
CN1CCN(c2ccc(NC(=O)c3cccc(OCc4ccccc4)c3)cc2)CC1,-48.3,-8.3,31.0,-12.8,54.1*,60.5*,7.5,70.8*,13.2
CCOC(=O)C1CCCN(C(c2ccccn2)c2c(C)[nH]c3ccccc23)C1 (stereo not drawn),-8.1,-2.2,70.7*,3.6,66.5*,74.2*,2.2,83.7*,0.8
COC(=O)C1CN(C(=O)OC(C)(C)C)C2=C1C(=O)CC(C)(C(=O)OC(C)(C)C)C2 (stereo not drawn),.,-1.1,.,.,.,.,.,.,.
COC(=O)C1CN(Cc2ccccc2)CCS(=O)(=O)N1Cc1ccc(C(F)(F)F)cc1 (stereo not drawn),.,1.4,.,.,.,.,.,.,.
CC(C)Nc1nc(NC(C)(C)C)nc(Oc2ccc(=O)n(-c3ccccc3)n2)n1,-6.2,-0.3,-16.0,8.5,69.7*,75.5*,54.0*,-0.6,1.2
Cc1ccc(-c2nnc3n2N=C(c2ccc4ccccc4c2)CS3)cc1,.,9.3,.,.,.,.,.,.,.
COCCN1C(=O)[C@H]2C[C@@]13O[C@H](c1ccccn1)N=C3CC1c3ccccc3C[C@@]12C (stereo partly drawn),.,-0.8,-16.0,.,0.7,.,.,.,.
CCc1ccc(CNC(=O)c2cc3c(C)nc4ccccc4c3o2)cc1,-13.6,1.8,45.2,35.2,0.4,.,.,.,.
CCOC(=O)Cc1csc(NC(=O)Cc2ccccc2[N+](=O)[O-])n1,-3.3,3.6,-0.1,4.8,4.3,.,.,.,.
